Laboratory results: article PMC9371903 (Nucleic Acids Research, 2022)

Assays:
[1] = target: ΔN-SUMO1 (residues 17–97 of human SUMO1) (Homo sapiens, UniProt P63165, C52A); test: ITC binding to ΔN-SUMO1; conditions: ΔN-SUMO1, 20 mM Tris–HCl pH 7.4, 25°C
[2] = target: SUMO1 (residues 2–97 of human SUMO1 with a C52A substitution) (Homo sapiens, UniProt P63165, C52A); test: ITC binding to SUMO1
[3] = test system: PML-NBs in IMR90 normal human fibroblasts (control vector or activated RAS); test: PML-NB formation by anti-PML immunofluorescence; format: cell-based; conditions: 24h treatment, 5 μM pyrithione
How it was run: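 IMR90 fibroblasts in pyruvate-free DMEM with 10% FBS and 1% penicillin/streptomycin, transduced with retroviral pBABE control or pBABE-RAS-V12. On day 6, plated on coverslips and treated next day for 24 h with vehicle, 5 μM pyrithione or 1 μM TPEN. Cells fixed in 4% PFA, permeabilised with 0.4% Triton X-100 and 0.1 M glycine, then blocked in 3% BSA. Anti-PML (1/250, overnight, 4°C), Alexa 568 secondary, DAPI. PML-NBs per cell and PML-NBs >1 μm counted.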

[4] = target: UBC9 (residues 2-158 of human UBC9) (human, UniProt P63279 2-158); test: ITC
[5] = target: SUMO2 (residues 2-93 of human SUMO2 with a C48A substitution) (human, UniProt P61956 2-93, C48A); test: ITC
[6] = target: ΔN-SUMO2 (residues 14-93) (human, UniProt P61956 14-93, C48A); test: ITC
ΔN-SUMO2 (residues 14-93), sequence (P61956 14-93 C48A): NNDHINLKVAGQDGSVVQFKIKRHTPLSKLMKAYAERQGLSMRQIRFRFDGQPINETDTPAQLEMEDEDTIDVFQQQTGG

UBC9 (residues 2-158 of human UBC9), sequence (P63279 2-158): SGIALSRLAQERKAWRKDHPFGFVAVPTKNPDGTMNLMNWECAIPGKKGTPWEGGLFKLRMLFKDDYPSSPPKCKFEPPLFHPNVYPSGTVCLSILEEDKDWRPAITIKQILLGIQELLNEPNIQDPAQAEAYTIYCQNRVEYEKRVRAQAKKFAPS
SUMO2 (residues 2-93 of human SUMO2 with a C48A substitution), sequence (P61956 2-93 C48A): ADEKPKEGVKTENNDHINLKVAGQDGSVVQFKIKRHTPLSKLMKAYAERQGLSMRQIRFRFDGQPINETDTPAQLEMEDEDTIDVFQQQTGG

## UBC9: residues 2–158 of human UBC9; E2 SUMO conjugating enzyme
[1]
  Kd: 0.073 ± 0.015 µM
[2]; ITC, SUMO1, 20 mM Tris–HCl pH 7.4, 25°C
  Kd: 0.029 ± 0.011 µM
[2]; ratio of ITC KD values, 20 mM Tris–HCl pH 7.4
  fold stronger binding to SUMO1 in comparison to ΔN-SUMO1: roughly 2.5 fold

## [O-][n+]1ccccc1S [pyrithione]
[3]; Ras-expressing (senescent) IMR90 cells
  formation of PML-NBs: induces significantly the formation of PML-NBs
[3]; vector-control IMR90 cells
  formation of PML-NBs: only a marginal increase

B1: ΔN-SUMO1 (residues 17-97 of human SUMO1) (domain or fragment, UniProt P63165 17-97, looked up)
chain: KEGEYIKLKVIGQDSSEIHFKVKMTTHLKKLKESYAQRQGVPMNSLRFLFEGQRIADNHTPKELGMEEEDVIEVYQEQTGG
[4]
  Kd: 0.073 ± 0.015 µM

B2: Daxx-SIM-2SD (Daxx-SIM with S/D substitutions at positions 737 and 739) (peptide)
peptide: YKTSVATQADPEEIIVLDDDD
[5]
  Kd: 1 ± 0.1 µM
[6]
  Kd: 0.51 ± 0.11 µM
